ChEMBL document CHEMBL1268957, “Indapamide-like benzenesulfonamides as inhibitors of carbonic anhydrases I, II, VII, and XIII” (Bioorg Med Chem, 2010)

Columns and labels:
Carbonic anhydrase 2 [1] = biological target: T1, Carbonic anhydrase 2 (Homo sapiens, UniProt P00918); assay: Binding affinity to human recombinant carbonic anhydrase 2 by thermal shift assay
Carbonic anhydrase 13 [2] = biological target: T2, Carbonic anhydrase 13 (Homo sapiens, UniProt Q8N1Q1); assay: Binding affinity to human recombinant carbonic anhydrase 13 by thermal shift assay
Carbonic anhydrase 1 [3] = biological target: T3, Carbonic anhydrase 1 (Homo sapiens, UniProt P00915); assay: Binding affinity to human recombinant carbonic anhydrase 1 by thermal shift assay
Carbonic anhydrase 7 [4] = biological target: T4, Carbonic anhydrase 7 (Homo sapiens, UniProt P43166); assay: Binding affinity to human recombinant carbonic anhydrase 7 by thermal shift assay
Carbonic anhydrase 1 [5] = biological target: T3, Carbonic anhydrase 1; assay: Binding affinity to human recombinant carbonic anhydrase 1 by isothermal titration calorimetry assay
Summary of the method: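 Isothermal titration calorimetry of ligand binding to recombinant hCA at 37 °C in phosphate buffer with 50 mM NaCl, pH 7.0, final DMSO 0.5–2%. Heats of injection integrated against molar ratio to give the dissociation constant.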

Carbonic anhydrase 2 [6] = biological target: T1, Carbonic anhydrase 2; assay: Binding affinity to human recombinant carbonic anhydrase 2 by isothermal titration calorimetry assay
Carbonic anhydrase 7 [7] = biological target: T4, Carbonic anhydrase 7; assay: Binding affinity to human recombinant carbonic anhydrase 7 by isothermal titration calorimetry assay
Carbonic anhydrase 13 [8] = biological target: T2, Carbonic anhydrase 13; assay: Binding affinity to human recombinant carbonic anhydrase 13 by isothermal titration calorimetry assay

T3 sequence (P00915 whole entry): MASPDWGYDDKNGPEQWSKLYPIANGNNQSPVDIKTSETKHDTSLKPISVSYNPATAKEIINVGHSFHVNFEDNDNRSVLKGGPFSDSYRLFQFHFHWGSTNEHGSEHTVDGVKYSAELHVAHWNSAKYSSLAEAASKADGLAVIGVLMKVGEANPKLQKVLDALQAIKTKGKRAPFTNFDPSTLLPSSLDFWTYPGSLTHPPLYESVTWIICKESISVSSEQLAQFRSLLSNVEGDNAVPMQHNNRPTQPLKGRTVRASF
T2 sequence (Q8N1Q1 whole entry): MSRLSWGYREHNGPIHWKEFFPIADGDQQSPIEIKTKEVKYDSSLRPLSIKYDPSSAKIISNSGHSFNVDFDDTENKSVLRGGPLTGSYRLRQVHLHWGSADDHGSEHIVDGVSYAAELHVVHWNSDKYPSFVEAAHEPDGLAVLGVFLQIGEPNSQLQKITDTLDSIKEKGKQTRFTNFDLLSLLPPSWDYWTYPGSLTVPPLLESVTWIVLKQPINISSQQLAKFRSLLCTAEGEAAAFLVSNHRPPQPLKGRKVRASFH
T4 sequence (P43166 whole entry): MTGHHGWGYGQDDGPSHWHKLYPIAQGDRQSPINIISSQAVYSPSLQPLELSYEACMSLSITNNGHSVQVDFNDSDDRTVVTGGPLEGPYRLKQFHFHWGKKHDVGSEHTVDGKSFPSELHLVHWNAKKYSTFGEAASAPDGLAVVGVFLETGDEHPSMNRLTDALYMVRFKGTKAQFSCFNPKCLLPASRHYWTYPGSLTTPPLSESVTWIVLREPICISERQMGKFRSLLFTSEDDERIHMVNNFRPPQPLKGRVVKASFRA

Row | SMILES | Kd (Carbonic anhydrase 2 [1]) | Kd (Carbonic anhydrase 13 [2]) | Kd (Carbonic anhydrase 1 [3]) | Kd (Carbonic anhydrase 7 [4]) | Kd (Carbonic anhydrase 1 [5]) | Kd (Carbonic anhydrase 2 [6]) | Kd (Carbonic anhydrase 7 [7]) | Kd (Carbonic anhydrase 13 [8])
1 | CC(C)Cc1nc2ccccc2n1CC(=O)c1ccc(Cl)c(S(N)(=O)=O)c1 | 400 nM |  |  |  |  |  |  | 
2 | NS(=O)(=O)c1cc(C(=O)Cn2c(CO)nc3ccccc32)ccc1Cl |  | 300 nM |  |  |  |  |  | 
3 | NS(=O)(=O)c1cc(C(=O)CSc2nc3c(cnc4ccccc43)[nH]2)ccc1Cl |  | 100 nM | 1300 nM | 100 nM |  |  |  | 
4 | NS(=O)(=O)c1cc(C(=O)Cn2c(CN3CCOCC3)nc3ccccc32)ccc1Cl | 4200 nM | 12500 nM | 40000 nM | 10000 nM |  |  |  | 
5 | NS(=O)(=O)c1cc(C(=O)CSc2nc3ccccc3[nH]2)ccc1Cl | 100 nM | 200 nM | 1000 nM | 30 nM | 1300 nM | 100 nM | 100 nM | 100 nM
6 | NS(=O)(=O)c1cc(C(=O)CSc2nc3cc4c(cc3[nH]2)OCCO4)ccc1Cl | 20 nM | 100 nM | 3100 nM | 100 nM | 2200 nM |  | 1100 nM | 300 nM
7 | NS(=O)(=O)c1cc(C(=O)Cn2cnc3ccccc32)ccc1Cl |  | 700 nM |  |  |  |  |  | 
8 | NS(=O)(=O)c1cc(C(=O)CSc2nc3ccc(Br)cc3[nH]2)ccc1Cl |  | 100 nM | 1300 nM | 100 nM | 1400 nM |  |  | 200 nM
